Drawing on ChEMBL document CHEMBL4196176, “Structure-Based Design of MptpB Inhibitors That Reduce Multidrug-Resistant Mycobacterium tuberculosis Survival and Infection Burden in Vivo” (J Med Chem, 2018), this text covers inhibition and Activity for nine compounds.

Positions count from the first letter of the chain named. The source made the active and inactive calls. No cut-off for these calls is given here.

The target of assay [1] is T1, Phosphotyrosine protein phosphatase (Mycobacterium tuberculosis) (UniProt A0A045ISB3).
T1 sequence (whole entry): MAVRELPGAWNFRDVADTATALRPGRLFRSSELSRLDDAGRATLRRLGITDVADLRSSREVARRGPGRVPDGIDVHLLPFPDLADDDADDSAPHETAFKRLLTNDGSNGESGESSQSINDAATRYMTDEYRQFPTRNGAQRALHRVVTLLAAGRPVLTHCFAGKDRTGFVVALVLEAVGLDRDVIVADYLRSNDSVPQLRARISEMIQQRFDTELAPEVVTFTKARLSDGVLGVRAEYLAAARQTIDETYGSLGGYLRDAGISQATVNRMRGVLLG
Nature of the assay: Inhibition of multi-drug resistant Mycobacterium tuberculosis Beijing-W_565 ptpB infected in human THP1 cells assessed as reduction in intracellular bacterial burden at 20 to 80 uM after 72 hrs post infection relative to DMSO-treated control. Format: cell-based. Summed up: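 THP1 cells (1 × 10^6/well) were PMA-treated overnight. Inhibitor (20 or 80 μM, in DMSO) was added in RPMI with 10% FBS before infection with thawed bacteria at MOI 1:1. Washed four times after 3 h; inhibitor re-added at 24 h. At 72 h, cells lysed in 0.05% SDS and CFU plated (duplicate 10-fold dilutions, 7H10, 3 weeks); triplicates.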

Assay [2] has as its target T2, Phosphotyrosine protein phosphatase ptpB (Mycobacterium bovis (strain BCG / Pasteur 1173P2)) (UniProt A0A0H3M0T0).
T2 sequence (whole entry): T1 sequence (whole entry) with D105G
Nature of the assay: Inhibition of Mycobacterium bovis BCG Pasteur ptpB infected in mouse J774A.1 cells assessed as reduction in intracellular bacterial burden at 10 to 120 uM after 72 hrs post infection relative to DMSO-treated control. Type of assay: cell-based. To be noted: Mycobacterium tuberculosis variant bovis BCG. Put shortly:
(§1)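 J774A.1 mouse macrophages in DMEM with 10% heat-inactivated FBS, seeded at 2 × 10^3/well overnight. Pretreated with inhibitor in DMSO or DMSO alone, then infected with BCG Pasteur at MOI 10:1 for 4 h and washed (time 0). Medium and inhibitor renewed at 24 h. Cells lysed in 0.05% Tween 80 at 72 h; CFU counted on 7H10 after 3 weeks. Triplicate, ≥3 experiments.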

The target in assay [3] is T2, Phosphotyrosine protein phosphatase ptpB (Mycobacterium bovis (strain BCG / Pasteur 1173P2)). Nature of the assay: Inhibition of Mycobacterium bovis BCG Pasteur ptpB infected in mouse J774A.1 cells assessed as reduction in intracellular bacterial burden at 10 to 120 uM after 24 hrs post infection. Type of assay: cell-based. To be noted: Mycobacterium tuberculosis variant bovis BCG. Summed up: as §1

The target is the same in assay [4]. Nature of the assay: Inhibition of Mycobacterium bovis BCG Pasteur ptpB infected in mouse J774A.1 cells assessed as reduction in intracellular bacterial burden at 80 uM after 72 hrs post infection. Type of assay: cell-based. To be noted: Mycobacterium tuberculosis variant bovis BCG. Put shortly:
as §1

The subject of assay [5] is Mycobacterium tuberculosis variant bovis BCG. Nature of the assay: Antibacterial activity against Mycobacterium bovis BCG Pasteur infected in mouse J774A.1 cells assessed as reduction in bacterial burden at 0.3 ug/ml after 72 hrs post infection relative to control. Format: functional. On the set-up: scale not given: the % may be the effect or the level left. Summed up: as §1

Assay [6] has the same test system. Nature of the assay: Antibacterial activity against Mycobacterium bovis BCG Pasteur infected in mouse J774A.1 cells assessed as reduction in bacterial burden at 0.1 ug/ml after 72 hrs post infection relative to control. On the set-up: scale not given: the % may be the effect or the level left. Type of assay: functional. Summed up: as §1
Assay [7] concerns the target T2, Phosphotyrosine protein phosphatase ptpB (Mycobacterium bovis (strain BCG / Pasteur 1173P2)). Nature of the assay: Inhibition of Mycobacterium bovis BCG Pasteur ptpB infected in mouse J774A.1 cells assessed as reduction in intracellular bacterial burden up to 500 uM after 72 hrs post infection relative to treated-DMSO control. Type of assay: cell-based. To be noted: Mycobacterium tuberculosis variant bovis BCG. Summed up: as §1

In assay [8] the test system is Mycobacterium tuberculosis variant bovis BCG. Nature of the assay: Antibacterial activity against Mycobacterium bovis BCG Pasteur assessed as reduction in extracellular growth at 80 uM. Format: functional, organism-based.
The target in assay [9] is T1, Phosphotyrosine protein phosphatase (Mycobacterium tuberculosis). Nature of the assay: Inhibition of multi-drug resistant Mycobacterium tuberculosis Beijing-W_565 ptpB infected in human THP1 cells assessed as reduction in intracellular bacterial burden at 20 to 100 uM after 72 hrs post infection relative to DMSO-treated control. Type of assay: cell-based. Summed up:
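PMA-differentiated THP1 cells (1 × 10^6/well) in RPMI with 10% FBS. Inhibitor (0, 20 or 80 μM in DMSO) added, then infected with thawed M. tuberculosis at MOI 1:1 for 3 h and washed 4 times. Medium and inhibitor renewed at 24 h. Cells lysed in 0.05% SDS at 72 h; CFU plated in duplicate and counted after 3 weeks. Triplicate.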

In assay [10] the target is T2, Phosphotyrosine protein phosphatase ptpB (Mycobacterium bovis (strain BCG / Pasteur 1173P2)). Nature of the assay: Inhibition of Mycobacterium bovis BCG Pasteur ptpB infected in mouse J774A.1 cells assessed as reduction in intracellular bacterial burden at 5 uM after 72 hrs post infection in presence of isoniazid. Type of assay: cell-based. To be noted: Mycobacterium tuberculosis variant bovis BCG. Put shortly: as §1

Assay [11] shares this target. Nature of the assay: Inhibition of Mycobacterium bovis BCG Pasteur ptpB infected in mouse J774A.1 cells assessed as reduction in intracellular bacterial burden at 5 uM after 72 hrs post infection in presence of rifampicin. Type of assay: cell-based. The conditions noted are these: Mycobacterium tuberculosis variant bovis BCG. Put shortly:
as §1

For orientation: inhibition means the share of the control response that was lost under treatment. Consider `COC(=O)c1c(O)cccc1OC/C=C/c1cccc(-c2cc(C(=O)O)no2)c1` [ISOXAZOLECARBOXYLIC ACID], for which, in [1], the inhibition result is “Active”.
In the case of `O=C(O)c1noc(-c2ccccc2)c1-c1cccc(-c2cc(Cl)c(O)c(Cl)c2)c1`, the inhibition in [2] lay in the range of 81 to 87%. Further, the inhibition result in assay [3] is “Active”.
As for `O=C(O)c1noc(-c2ccccc2)c1-c1cccc(-c2ccc(O)c(Cl)c2)c1`, the inhibition in assay [2] is 81 to 87%. Moreover, the inhibition result in assay [3] and in assay [4] was “Active” in each case.
With `CO[C@H]1/C=C/O[C@@]2(C)Oc3c(C)c(O)c4c(O)c(c(/C=N/N5CCN(C)CC5)c(O)c4c3C2=O)NC(=O)/C(C)=C\C=C\[C@H](C)[C@H](O)[C@@H](C)[C@@H](O)[C@@H](C)[C@H](OC(C)=O)[C@@H]1C` [RIFAMPIN], the Activity in assay [5] is listed as less than 25%.
In the case of `NNC(=O)c1ccncc1` [ISONIAZID], in assay [6], the Activity was less than 25%.
With `Cc1onc(C(=O)O)c1-c1cccc(-c2cc(Cl)c(O)c(Cl)c2)c1`, the inhibition in [7] is less than 84%; in assay [9], less than 74%; in [10], greater than 93%; in [11] it was greater than 93%. Further, the result in [8] was inactive.
Regarding `O=C(O)c1noc(-c2ccccc2)c1-c1cccc(-c2cc(Cl)c(O)c([N+](=O)[O-])c2)c1`, the inhibition in [2] was in the range of 81 to 87%. The inhibition result in [3] and in [4] was “Active” each time.
For `O=C(O)c1noc(-c2ccccc2)c1-c1cccc(-c2ccc(O)c(F)c2)c1`, the inhibition in [2] fell in the range of 81 to 87%. Also, the inhibition result in [3] and in assay [4] was “Active” throughout.
As for `O=C(O)c1noc(-c2ccccc2)c1-c1cccc(-c2ccc(O)cc2)c1`, the inhibition in assay [2] was 81 to 87%. Also, the inhibition result in [3] and in assay [4] was “Active” throughout.
